13 compounds from ChEMBL document CHEMBL4190301, “Isolation, Structure Elucidition, and Immunosuppressive Activity of Diterpenoids from Ligularia fischeri” (J Nat Prod, 2017) can be followed below.

Active and inactive are the calls of the source. No cut-off for these calls is given here.

In test [1] the test system is HMy2.C1R. In words: Immunosuppressive activity in human HMy2.C1R cells assessed as cell growth at 5 uM after 48 hrs by SRB assay relative to control. In kind it is functional. The method in brief: (§1)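 Human B lymphoblast HMy2.CIR cells were seeded in 96-well plates in medium with 5% FBS. After 24 h, a plate was TCA-fixed as time zero (T0). Cells were then exposed to DMSO or compound at 2.5–40 μM for 48 h, fixed with 10% TCA and stained with 0.4% SRB in 1% HOAc. Bound dye was solubilized in 10 mM Trizma base and read at 540 nm. Percentage growth was calculated from T0, control and treated absorbances; mean ± SD, n = 3.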

Test [2] relates to HMy2.C1R. In words: Immunosuppressive activity in human HMy2.C1R cells assessed as cell growth at 10 uM after 48 hrs by SRB assay relative to control. In kind it is functional. The method in brief:
as §1
On the technique in general: The SRB assay estimates cell density from bound dye.

Test [3] concerns HMy2.C1R. In words: Immunosuppressive activity in human HMy2.C1R cells assessed as cell growth at 40 uM after 48 hrs by SRB assay relative to control. In kind it is functional. The method in brief:
as §1

The subject of test [4] is HMy2.C1R. In words: Immunosuppressive activity in human HMy2.C1R cells assessed as cell growth at 20 uM after 48 hrs by SRB assay relative to control. The test is classed as functional. The method in brief: as §1
Test [5] has as its system HMy2.C1R. In words: Immunosuppressive activity in human HMy2.C1R cells assessed as cell growth inhibition after 48 hrs by SRB assay.
Test [6] has as its system HMy2.C1R. In words: Immunosuppressive activity in human HMy2.C1R cells assessed as cell growth at 2.5 uM after 48 hrs by SRB assay relative to control. In kind it is functional. The gist of the method: as §1
The subject of test [7] is HMy2.C1R. The experiment in a line: Immunosuppressive activity in human HMy2.C1R cells assessed as cell growth inhibition at 2.5 to 40 uM after 48 hrs by SRB assay. In kind it is functional, cell-based. The gist of the method: as §1
Test [8] deals with HMy2.C1R. In words: […] in human HMy2.C1R cells at 2.5 to 40 uM after 48 hrs by SRB assay. The test is classed as functional, cell-based. The gist of the method: as §1

For the compound `C=C[C@](C)(O)CC[C@@H]1C(=C)CC[C@@H]2C(C)(C)C[C@@H](O)C[C@@]12C`, the Ratio in test [1] worked out at 0.812; in test [2], 0.761; in test [3], 0.39; in test [4] it was 0.648; in test [6], 0.934. Also, the IC50 (in general, the concentration that gives 50% inhibition) in test [5] worked out at 31.4 µM.
As to `CC1(C)CCC[C@]2(C=O)[C@@H]1CC[C@@]13C[C@@H](CC[C@H]12)[C@](C)(O)C3`, in test [7], the inhibition result is “inactive”.
In the case of `COc1cc(/C=C/C(=O)OC[C@@]2(O)C[C@@]34CC[C@@H]5C(C)(C)CCC[C@@]5(C(=O)O)[C@@H]3CC[C@@H]2C4)ccc1O`, the inhibition entry in test [7] was “inactive”.
Take `C=C1[C@H](O)CC[C@@H]2[C@@]3(C)CC[C@](C)(O)C[C@@H]3CC[C@@]12C`: the Activity result in test [8] is “Dose-dependent effect”.
With `C[C@@]12CC[C@@H](O)[C@@](C)(C(=O)O)[C@H]1CC[C@@]13C[C@@H](CC[C@H]12)[C@@](O)(CO)C3`, the inhibition entry in test [7] is “inactive”.
Regarding `CC1(C)CCC[C@]2(C)[C@@H]1CC[C@@]13C[C@@H](CC[C@H]12)[C@](C)(O)C3`, in test [7], the inhibition entry is “inactive”.
On the same count and under the same terms, the result for `C[C@]12CCC[C@]3(COC1=O)[C@@H]2C[C@H](O)[C@@]12C[C@@H](CC[C@]13O)[C@](C)(O)C2` reads “inactive”.
On to `C[C@]12CCC[C@@]3(COC1=O)[C@@H]1CC[C@@H]4C[C@@]1(CC[C@@H]32)C[C@@]4(C)O`, for which the Ratio in test [1] amounted to 0.809; in test [2], 0.762; in test [3] it was 0.6; in test [4], 0.683; in test [6] it was 0.849. The IC50 in test [5] came to 56.3 µM.
Regarding `CC1(C)CCC[C@]2(C=O)[C@@H]1CC[C@@]13C[C@@H](CC[C@H]12)[C@@](O)(CO)C3`, the Ratio in test [1] is 0.685; in test [2] it was 0.525; in test [3] it was 0.301; in test [4], 0.455; in test [6], 0.791. Moreover, the IC50 in test [5] came out at 13.3 µM.
Turning to `C[C@]12CCC[C@@]3(COC1=O)[C@@H]1[C@@H]4C[C@@H]5C[C@@]1(CC[C@@H]32)C[C@]5(C)O4`, the inhibition result in test [7] was “inactive”.
Same read-out and setting: for `CC1(C)CCC[C@]2(C(=O)O)[C@@H]1CC[C@@]13C[C@@H](CC[C@H]12)[C@](C)(O)C3` the value was “inactive”; for `CC1(C)CCC[C@]2(C(=O)O)[C@@H]1CC[C@@]13C[C@@H](CC[C@H]12)[C@@](O)(CO)C3`, “inactive”.
For the compound `C[C@]12CCC[C@]3(COC1=O)[C@@H]2CC[C@@]12C[C@@H](CC[C@]13O)[C@](C)(O)C2`, the Activity entry in test [8] is “Dose-dependent effect”.
